Bounds are passed on as bounds.

In series [1] the target is S-adenosylmethionine synthase isoform type-2 (Homo sapiens, UniProt P31153). As to the kind of experiment: Inhibition of recombinant human MAT2A expressed in baculovirus infected Sf9 cells assessed as S-adenosyl methionine production using L-methionine as substrate incubated for 60 mins followed by substrate addition and measured after 60 mins relative to control. Also on record: concentration or dose not given beside the values.

Series [2] can be described thus: Protein binding in human plasma assessed as unbound fraction. The class given is ADME, cell-free.
A short description of series [3]: Protein binding in dog plasma assessed as unbound fraction. In kind it is ADME, cell-free, Canis lupus familiaris.
Series [4] can be described thus: Oral bioavailability in dog at 5 mg/kg. In kind it is ADME, organism-based, Canis lupus familiaris. The note with it: in vivo.
Series [5] can be described thus: Oral bioavailability in rat at 5 mg/kg. The class given is ADME, organism-based. The note with it: in vivo.
A further series deals with T1, PXR (NR1I2) (Homo sapiens, UniProt O75469).
T1 sequence (O75469 whole entry): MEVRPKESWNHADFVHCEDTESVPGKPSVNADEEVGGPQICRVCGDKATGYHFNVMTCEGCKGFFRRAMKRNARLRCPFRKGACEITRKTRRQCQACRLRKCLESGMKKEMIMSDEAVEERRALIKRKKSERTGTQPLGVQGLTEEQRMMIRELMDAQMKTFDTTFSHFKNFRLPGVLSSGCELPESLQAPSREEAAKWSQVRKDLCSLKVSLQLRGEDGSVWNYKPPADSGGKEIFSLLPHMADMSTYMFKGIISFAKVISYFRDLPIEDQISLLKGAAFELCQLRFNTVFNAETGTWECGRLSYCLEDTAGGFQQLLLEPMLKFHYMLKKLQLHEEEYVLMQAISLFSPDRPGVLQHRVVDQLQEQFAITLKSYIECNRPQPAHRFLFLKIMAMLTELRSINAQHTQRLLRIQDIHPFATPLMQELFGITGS
As to the kind of experiment: Transactivation of PXR in human HepG2 cells relative to rifampicin. In kind it is cell-based. The note with it: read-out: Activity.

Series [6] deals with T2, UDP-glucuronosyltransferase 1A1 (Homo sapiens, UniProt P22309).
T2 sequence (P22309 whole entry): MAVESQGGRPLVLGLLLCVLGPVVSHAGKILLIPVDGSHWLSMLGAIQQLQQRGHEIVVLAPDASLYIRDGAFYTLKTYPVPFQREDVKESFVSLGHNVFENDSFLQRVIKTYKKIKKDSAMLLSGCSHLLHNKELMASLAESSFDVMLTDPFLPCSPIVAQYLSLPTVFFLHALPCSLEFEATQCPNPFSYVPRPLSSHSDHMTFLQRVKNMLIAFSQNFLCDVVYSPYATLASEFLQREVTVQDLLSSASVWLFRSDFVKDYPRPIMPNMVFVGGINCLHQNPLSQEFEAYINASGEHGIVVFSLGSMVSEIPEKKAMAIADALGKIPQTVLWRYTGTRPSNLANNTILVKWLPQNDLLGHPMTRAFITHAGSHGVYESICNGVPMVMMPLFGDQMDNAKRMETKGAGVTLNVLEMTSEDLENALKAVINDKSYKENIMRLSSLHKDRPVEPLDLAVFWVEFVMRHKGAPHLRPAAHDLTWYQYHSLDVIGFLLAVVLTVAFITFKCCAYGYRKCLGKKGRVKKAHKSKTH
In words: Inhibition of UGT1A1 (unknown origin). The class given is ADME.

The target of another series is Cytochrome P450 2C9 (Homo sapiens, UniProt P11712). As to the kind of experiment: Inhibition of CYP2C9 (unknown origin). The class given is ADME.
In a further series the target is Cytochrome P450 3A4 (Homo sapiens, UniProt P08684). In words: Inhibition of CYP3A4 (unknown origin) assessed as inactivation relative to control. The class given is ADME.
Series [7] relates to KP-4. As to the kind of experiment: Anticancer activity in MTAP-null human KP-4 cells xenografted mouse model assessed as tumor growth inhibition at 10 mg/kg, po qd treated for 38 days relative to control. In kind it is functional. As to conditions: KP-4, po, 912 h, time 38 day, read-out: TGI. A digest of the protocol:
(§1)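 Subcutaneous KP4 MTAP-null xenograft mice, 12 per arm (60 animals), dosed orally once daily on days 24−38 at 10−200 mg/kg. Tumor SAM levels and plasma compound exposure were monitored; plasma sampled up to 24 h after the last dose. Mean tumor volume and body weight change were tracked; error bars are SEM.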
(In general: A xenograft is tissue or cells of one species grown in another, often human tumour cells in immunodeficient mice.)

For series [8], the system named is KP-4. As to the kind of experiment: Anticancer activity in MTAP-null human KP-4 cells xenografted mouse model assessed as tumor growth inhibition at 100 mg/kg, po qd treated for 38 days relative to control. The note with it: KP-4, po, 912 h, time 38 day, read-out: TGI. The class given is functional. A digest of the protocol:
as §1

The test system of series [9] is KP-4. As to the kind of experiment: Anticancer activity in MTAP-null human KP-4 cells xenografted mouse model assessed as tumor growth inhibition at 200 mg/kg, po qd treated for 38 days relative to control. In kind it is functional. The note with it: KP-4, po, 912 h, time 38 day, read-out: TGI. A digest of the protocol:
as §1

Series [10] relates to KP-4. As to the kind of experiment: Anticancer activity in MTAP-null human KP-4 cells xenografted mouse model assessed as inhibition of SAM production at 100 mg/kg, po qd treated for 38 days relative to control. The class given is functional. The note with it: KP-4, po, 912 h, time 38 day. A digest of the protocol:
as §1

Sequence of S-adenosylmethionine synthase isoform type-2 (P31153 whole entry, looked up, canonical isoform): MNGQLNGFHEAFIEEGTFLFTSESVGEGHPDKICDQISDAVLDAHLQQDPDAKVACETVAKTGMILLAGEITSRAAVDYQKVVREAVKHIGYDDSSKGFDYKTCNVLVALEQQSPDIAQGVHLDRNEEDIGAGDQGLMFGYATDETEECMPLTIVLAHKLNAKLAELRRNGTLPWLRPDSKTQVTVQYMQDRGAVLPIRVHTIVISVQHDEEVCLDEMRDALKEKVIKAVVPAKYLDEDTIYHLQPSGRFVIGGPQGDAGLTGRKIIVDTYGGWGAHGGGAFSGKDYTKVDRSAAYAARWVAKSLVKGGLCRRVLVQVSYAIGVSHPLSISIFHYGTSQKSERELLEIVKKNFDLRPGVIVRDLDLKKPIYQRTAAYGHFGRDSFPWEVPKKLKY
Sequence of Cytochrome P450 3A4 (P08684 whole entry): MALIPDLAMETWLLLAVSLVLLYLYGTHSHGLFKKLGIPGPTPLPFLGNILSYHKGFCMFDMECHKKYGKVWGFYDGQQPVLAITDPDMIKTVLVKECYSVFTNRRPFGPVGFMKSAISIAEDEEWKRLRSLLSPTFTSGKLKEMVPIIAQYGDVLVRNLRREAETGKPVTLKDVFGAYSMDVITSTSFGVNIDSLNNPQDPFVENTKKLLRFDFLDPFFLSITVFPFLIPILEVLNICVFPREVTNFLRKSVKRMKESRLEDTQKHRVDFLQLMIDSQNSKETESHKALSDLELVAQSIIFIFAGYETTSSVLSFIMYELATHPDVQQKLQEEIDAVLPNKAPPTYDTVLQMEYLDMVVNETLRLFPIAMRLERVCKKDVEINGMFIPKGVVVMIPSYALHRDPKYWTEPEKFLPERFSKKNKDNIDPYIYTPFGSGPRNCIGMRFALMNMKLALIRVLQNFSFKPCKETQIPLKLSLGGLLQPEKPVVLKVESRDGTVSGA
Sequence of Cytochrome P450 2C9 (P11712 whole entry): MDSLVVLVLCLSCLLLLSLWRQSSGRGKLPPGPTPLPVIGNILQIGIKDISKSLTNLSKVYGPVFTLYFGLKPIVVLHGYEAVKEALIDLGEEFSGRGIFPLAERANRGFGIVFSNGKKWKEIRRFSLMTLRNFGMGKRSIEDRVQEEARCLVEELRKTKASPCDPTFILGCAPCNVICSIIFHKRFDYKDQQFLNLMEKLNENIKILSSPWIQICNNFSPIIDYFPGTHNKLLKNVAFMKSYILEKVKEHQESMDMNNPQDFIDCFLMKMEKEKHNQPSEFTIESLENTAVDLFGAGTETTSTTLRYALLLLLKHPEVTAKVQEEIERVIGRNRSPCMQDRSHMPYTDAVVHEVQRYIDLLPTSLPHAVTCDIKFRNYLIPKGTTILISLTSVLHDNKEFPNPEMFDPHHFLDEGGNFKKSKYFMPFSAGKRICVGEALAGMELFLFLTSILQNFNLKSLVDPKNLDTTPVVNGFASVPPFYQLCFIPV

On to `COc1ccc(-c2c(Nc3ccccn3)[nH]c3c(C4=CCCCC4)c(-c4ccccc4)nn3c2=O)cc1`, for which the inhibition in [1] was 91%. Moreover, the fraction unbound came out at 0.015 in series [2] and 0.028 in series [3]. For the same compound, the bioavailability in series [4] was 48%; in series [5], 92%. The Emax at PXR (NR1I2) turned out to be 22%. Further, the IC50 in [6] was 1100 nM; against Cytochrome P450 2C9, greater than 10 µM. The INH on Cytochrome P450 3A4 is greater than 50 µM. In addition, the inhibition in vivo at 10 mg/kg in the series with KP-4 [7] was found to be 36%. The values for the inhibition in vivo at 100 mg/kg in the series with KP-4 [8] and with KP-4 [10] were 66% and 63.5%, respectively. Moreover, the inhibition in vivo at 200 mg/kg in the series with KP-4 [9] is 67%.

For orientation: inhibition means the drop in the measured response relative to a control, in per cent. For orientation: fraction unbound means the share of the substance not bound to proteins or other matrix. Broadly, the bioavailability is dose-corrected exposure relative to a reference, in per cent. The IC50 is the midpoint of a concentration-inhibition curve.
